Measurements published in ChEMBL document CHEMBL1275406, “Comparison of the antimicrobial effects of chlorine, silver ion, and tobramycin on biofilm” (2008).
Calls of active or inactive are those of the source. The calls are words filed in the database; no cut-off is given here.

Experiments:
Pseudomonas aeruginosa [1] = experiment: Antimicrobial activity against Pseudomonas aeruginosa PAO1 grown as biofilm assessed as membrane integrity by BacLight Live/Dead staining; type: functional
In short: (§1)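 P. aeruginosa PAO1 reactor-grown biofilm coupons soaked in 10 mg/liter agent without stirring. Coupons stained 1 h in the dark with BacLight Syto9/propidium iodide or CTC (1.6 μg/ml, 37°C) plus DAPI (10 μg/ml), then imaged by confocal microscopy. Ratios are read at the point where plate-count culturability fell to 60%, normalized to untreated biofilm.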

Pseudomonas aeruginosa [2] = experiment: Antimicrobial activity against Pseudomonas aeruginosa PAO1 grown as planktonic cells assessed as concentration and time required inactivate 2 log bacterial cells; type: functional
In short: (§2)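 Washed overnight PAO1 cultures at 10^6 CFU/ml in 50 ml, exposed to agent at 1 or 10 mg/liter (data averaged) in capped flasks with slow magnetic stirring. Survival by plate count only. Log10 reduction plotted against CT (mg·min/liter); CT90 or 2-log CT read or extrapolated from the curve.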

Pseudomonas aeruginosa [3] = experiment: Antimicrobial activity against Pseudomonas aeruginosa PAO1 assessed as log reduction in bacterial count at 10 mg/L after 50 mins by BacLight Live/Dead staining; type: functional
In short: (§3)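 P. aeruginosa PAO1 biofilm grown on reactor coupons (24 h batch in 1/100-strength TSB, room temp, 100 rpm, then 24 h continuous flow in 1/300-strength TSB). Coupons rinsed and soaked unstirred in 10 mg/liter agent. Biofilm removed by sonication/vortexing in PBS. Counts by plate count (24 h, 37°C), CTC (1.6 μg/ml) or Syto9/propidium iodide stain on filtered cells, each normalized to DAPI total and to untreated biofilm; log10 reduction.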

Pseudomonas aeruginosa [4] = experiment: Antimicrobial activity against Pseudomonas aeruginosa PAO1 assessed as log reduction in bacterial count at 10 mg/L after 50 mins by plate count method; type: functional; in short: as §3
Pseudomonas aeruginosa [5] = experiment: Ratio of antimicrobial activity against Pseudomonas aeruginosa PAO1 grown as biofilm assessed as concentration and time required inactivate 2 log bacterial cells to antimicrobial activity against Pseudomonas aeruginosa PAO1 grown as planktonic cells assessed as concentration and time required inactivate 2 log bacterial cells; type: functional
In short: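 Ratio computed as biofilm CT over planktonic CT for 2-log inactivation of PAO1. Biofilm values come from coupons exposed to 10 mg/liter agent. Planktonic values come from 10^6 CFU/ml suspensions exposed to 1 or 10 mg/liter. Both were measured by plate count.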

Pseudomonas aeruginosa [6] = experiment: Antimicrobial activity against Pseudomonas aeruginosa PAO1 grown as biofilms; type: functional, organism-based
In short: (§4)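 PAO1 biofilm grown 24 h batch then 24 h continuous flow on coupons, exposed to 10 mg/liter agent unstirred. Biofilm dislodged by sonication/vortexing, plate counted after 24 h at 37°C in triplicate. Log10 reduction plotted against concentration × contact time; CT for 2-log inactivation taken by extrapolating the curve. Experiments repeated 2–3 times.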

Pseudomonas aeruginosa [7] = experiment: Antimicrobial activity against Pseudomonas aeruginosa PAO1 grown as biofilm assessed as concentration and time required inactivate 2 log bacterial cells; type: functional; in short: as §4
Pseudomonas aeruginosa [8] = experiment: Antimicrobial activity against Pseudomonas aeruginosa PAO1 grown as biofilm assessed as respiratory activity by CTC-DAPI staining; type: functional, organism-based; in short: as §1
Pseudomonas aeruginosa [9] = experiment: Antimicrobial activity against Pseudomonas aeruginosa PAO1 assessed as log reduction in bacterial count at 10 mg/L after 50 mins by CTC staining; type: functional; in short: as §3
Pseudomonas aeruginosa [10] = experiment: Antimicrobial activity against Pseudomonas aeruginosa PAO1 grown as planktonic cells assessed as concentration and time required inactivate 1 log bacterial cells; type: functional; in short: as §2

NC[C@H]1O[C@H](O[C@H]2[C@H](O)[C@@H](O[C@H]3O[C@H](CO)[C@@H](O)[C@H](N)[C@H]3O)[C@H](N)C[C@@H]2N)[C@H](N)C[C@@H]1O [TOBRAMYCIN]
Activity (Pseudomonas aeruginosa [1]): 70% | Activity (Pseudomonas aeruginosa [2]): 30 mg·min/L | FC (Pseudomonas aeruginosa [3]): 0.2 | FC (Pseudomonas aeruginosa [4]): 1.5 | Ratio (Pseudomonas aeruginosa [5]): 33 | Activity (Pseudomonas aeruginosa [6]): Active | Activity (Pseudomonas aeruginosa [7]): 1000 mg·min/L | Activity (Pseudomonas aeruginosa [8]): Active | FC (Pseudomonas aeruginosa [9]): 0.9 | Activity (Pseudomonas aeruginosa [10]): 20 mg·min/L
